Non-standard residues stand in square brackets, D forms with d. Residues, ends and D or L forms follow the SMILES beside them. *: point of attachment. NH(CH2CH2O)11C2H4NHBiotinyl = O=C(CCCC[C@@H]1SC[C@@H]2NC(=O)N[C@@H]21)NCCOCCOCCOCCOCCOCCOCCOCCOCCOCCOCCOCCN*; Lys(iBu,2-norbornyl) = CC(C)CN(CCCC[C@H](N)C(=O)O)C1CC2CCC1C2; Lys(Me,2-norbornyl) = CN(CCCC[C@H](N)C(=O)O)C1CC2CCC1C2; Nva(5-morpholino) = N[C@@H](CCCN1CCOCC1)C(=O)O; Benzoyl(4-tBu) = CC(C)(C)c1ccc(C(=O)*)cc1; Gly(cBu) = N[C@H](C(=O)O)C1CCC1
Tests used:
[1] = target: T1, CBX7 (Mus musculus, UniProt Q8VDS3); experiment: CBX7 GFP reporter assay in mESCs; format: cell-based; conditions: result in words
T1 sequence (Q8VDS3 1-158): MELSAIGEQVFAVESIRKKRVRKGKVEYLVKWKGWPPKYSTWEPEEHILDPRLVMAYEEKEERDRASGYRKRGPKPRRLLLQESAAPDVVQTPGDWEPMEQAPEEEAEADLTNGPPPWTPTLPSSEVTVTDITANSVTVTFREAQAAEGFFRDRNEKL

[2] = target: T2, CDYL2 (Homo sapiens, UniProt Q8N8U2); experiment: TR-FRET competitive displacement assay; format: binding
T2 sequence (Q8N8U2 1-75): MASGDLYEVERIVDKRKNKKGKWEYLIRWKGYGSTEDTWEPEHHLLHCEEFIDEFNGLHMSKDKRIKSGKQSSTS

[3] = tested on: CBX2, CBX6, and CBX7; experiment: ChIP-qPCR at endogenous Polycomb target genes; format: cell-based, mouse; conditions: 20 μM, wild-type mESCs (absence of CBX8)
[4] = tested on: mESCs; experiment: CellTiter-Glo cell viability assay; format: cell-based, mouse; conditions: 48 h, result in words
Summary of the method: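 mESCs plated at 5,000 cells/well onto a ten-point 1:2 compound dilution series in mESC medium. 48 h at 37°C, 5% CO2. Lysed with CellTiter-Glo reagent; luminescence read after 15 min at room temperature in dim light.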

[5] = target: T3, CBX8 (Mus musculus, UniProt Q9QXV1); experiment: CBX8 GFP reporter assay in mESCs; format: cell-based; conditions: 48 h, result in words
T3 sequence (Q9QXV1 1-362): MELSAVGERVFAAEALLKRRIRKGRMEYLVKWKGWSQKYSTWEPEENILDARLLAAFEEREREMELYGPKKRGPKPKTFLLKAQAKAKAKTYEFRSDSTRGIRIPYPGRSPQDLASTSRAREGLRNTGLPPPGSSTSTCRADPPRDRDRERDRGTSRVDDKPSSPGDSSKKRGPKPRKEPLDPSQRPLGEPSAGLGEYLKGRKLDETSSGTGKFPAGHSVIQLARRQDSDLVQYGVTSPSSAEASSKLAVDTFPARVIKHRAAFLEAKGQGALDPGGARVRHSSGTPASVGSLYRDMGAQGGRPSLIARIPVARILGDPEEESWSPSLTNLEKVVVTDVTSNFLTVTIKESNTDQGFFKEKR
Summary of the method: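 Mouse ESC reporter line carrying 12xZFHD1, 4xGAL4 and 7xTetO sites upstream of a Puromycin-GFP gene, made by recombinase-mediated cassette exchange. Cells grown feeder-free in high-glucose DMEM with 13.5% FBS and LIF. 2,000 cells/well seeded onto compound in triplicate: 10-point 2-fold series, or for ester analogues 15-point 1.5-fold series with 0.06% DMSO final. 48 h at 37°C. GFP read by flow cytometry on gated live single cells.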

[6] = target: 274 purified Kme readers (Homo sapiens, UniProt P83916); experiment: Protein domain microarray; format: binding; conditions: 1 μM, qualitative
274 purified Kme readers (Homo sapiens, UniProt P83916), sequence (P83916 1-79): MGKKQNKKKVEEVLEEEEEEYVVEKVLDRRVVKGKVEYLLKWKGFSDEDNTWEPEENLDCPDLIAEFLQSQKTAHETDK

[7] = target: 274 purified Kme readers (Homo sapiens, UniProt Q13185); experiment: Protein domain microarray; format: binding; conditions: 1 μM, qualitative
274 purified Kme readers (Homo sapiens, UniProt Q13185), sequence (Q13185 1-88): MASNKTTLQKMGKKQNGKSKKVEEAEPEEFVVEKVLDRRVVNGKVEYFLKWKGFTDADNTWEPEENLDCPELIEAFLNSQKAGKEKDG

[8] = target: T4, 274 purified Kme readers (Homo sapiens, UniProt Q8N8U2); experiment: Protein domain microarray; format: binding; conditions: 1 μM, qualitative
T4 sequence (Q8N8U2 1-67): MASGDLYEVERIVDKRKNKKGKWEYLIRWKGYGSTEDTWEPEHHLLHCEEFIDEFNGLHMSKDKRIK

[9] = target: T5, 274 purified Kme readers (Homo sapiens, UniProt O95503); experiment: Protein domain microarray; format: binding; conditions: 1 μM, qualitative
T5 sequence (O95503 1-69): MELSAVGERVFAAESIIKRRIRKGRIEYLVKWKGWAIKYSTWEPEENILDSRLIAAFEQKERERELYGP

[10] = target: T6, 274 purified Kme readers (Homo sapiens, UniProt Q9HC52); experiment: Protein domain microarray; format: binding; conditions: 1 μM, qualitative
T6 sequence (Q9HC52 1-69): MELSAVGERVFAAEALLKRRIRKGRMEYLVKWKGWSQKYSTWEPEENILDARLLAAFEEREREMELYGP

[11] = target: T7, 274 purified Kme readers (Homo sapiens, UniProt O00257); experiment: Protein domain microarray; format: binding; conditions: 1 μM, qualitative
T7 sequence (O00257 1-69): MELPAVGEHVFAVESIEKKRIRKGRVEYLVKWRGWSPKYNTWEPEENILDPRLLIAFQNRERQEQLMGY

[12] = target: 274 purified Kme readers (Homo sapiens, UniProt P45973); experiment: Protein domain microarray; format: binding; conditions: 1 μM, qualitative
274 purified Kme readers (Homo sapiens, UniProt P45973), sequence (P45973 1-78): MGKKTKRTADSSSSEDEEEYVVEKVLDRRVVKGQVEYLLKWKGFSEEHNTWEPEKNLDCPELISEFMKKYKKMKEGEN

[13] = target: T8, 274 purified Kme readers (Homo sapiens, UniProt Q14781); experiment: Protein domain microarray; format: binding; conditions: 1 μM, qualitative
T8 sequence (Q14781 1-70): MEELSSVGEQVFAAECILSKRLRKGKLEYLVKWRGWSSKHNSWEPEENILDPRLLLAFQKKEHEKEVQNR

[14] = target: T9, 274 purified Kme readers (Homo sapiens, UniProt O95931); experiment: Protein domain microarray; format: binding; conditions: 1 μM, qualitative
T9 sequence (O95931 1-69): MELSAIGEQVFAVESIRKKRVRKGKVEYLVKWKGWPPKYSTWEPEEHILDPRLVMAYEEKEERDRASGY

| SMILES | cellular activity in the CBX7 reporter cell line [1] | IC50 [2] | chromatin binding of CBX2, CBX6, and CBX7 [3] | cytotoxicity [4] | GFP reactivation / cellular activity in the CBX8 reporter assay [5] | binding to CBX1 on microarray [6] | binding to CBX3 on microarray [7] | binding to the CD of CDYL2 on microarray [8] | binding to CBX6 on microarray [9] | binding to CBX8 CD on microarray [10] | binding to CBX4 on microarray [11] | binding to CBX5 on microarray [12] | binding to CBX2 CD on microarray [13] | binding to CBX7 on microarray [14] |
| --- | --- | --- | --- | --- | --- | --- | --- | --- | --- | --- | --- | --- | --- | --- |
| COC(=O)[C@H](CO)NC(=O)[C@H](CCCCN(CC(C)C)C1CC2CCC1C2)NC(=O)[C@H](CCCN1CCOCC1)NC(=O)[C@@H](NC(=O)[C@H](Cc1ccccc1)NC(=O)c1ccc(C(C)(C)C)cc1)C1CCC1 (stereo partly drawn) [Compound 34, Methyl N^6-(bicyclo[2.2.1]heptan-2-yl)-N^2-((S)-2-((S)-2-((S)-2-(4-(tert-butyl)benzamido)-3-phenylpropanamido)-2-cyclobutylacetamido)-5-morpholinopentanoyl)-N^6-isobutyl-L-lysyl-L-serinate] ({Benzoyl(4-tBu)}-F[Gly(cBu)][Nva(5-morpholino)][Lys(iBu,2-norbornyl)]S-OMe) | no cellular activity | ~100 µM | minimal effects on chromatin binding |  |  |  |  |  |  |  |  |  |  |  |
| COC(=O)[C@H](CO)NC(=O)[C@H](CCCCN(C)C1CC2CCC1C2)NC(=O)[C@H](CCCN1CCOCC1)NC(=O)[C@@H](NC(=O)[C@H](Cc1ccccc1)NC(=O)c1ccc(C(C)(C)C)cc1)C1CCC1 (stereo partly drawn) [Compound 38, Methyl N^6-(bicyclo[2.2.1]heptan-2-yl)-N^2-((S)-2-((S)-2-((S)-2-(4-(tert-butyl)benzamido)-3-phenylpropanamido)-2-cyclobutylacetamido)-5-morpholinopentanoyl)-N^6-methyl-L-lysyl-L-serinate] ({Benzoyl(4-tBu)}-F[Gly(cBu)][Nva(5-morpholino)][Lys(Me,2-norbornyl)]S-OMe) |  | 0.96 ± 0.14 µM |  | no cytotoxicity up to 100 μM | no cellular activity |  |  |  |  |  |  |  |  |  |
| CC(C)CN(CCCC[C@H](NC(=O)[C@H](CCCN1CCOCC1)NC(=O)[C@@H](NC(=O)[C@H](Cc1ccccc1)NC(=O)c1ccc(C(C)(C)C)cc1)C1CCC1)C(=O)N[C@@H](CO)C(=O)NCCOCCOCCOCCOCCOCCOCCOCCOCCOCCOCCOCCNC(=O)CCCC[C@@H]1SC[C@@H]2NC(=O)N[C@@H]21)C1CC2CCC1C2 (stereo partly drawn) [Compound 39] ({Benzoyl(4-tBu)}-F[Gly(cBu)][Nva(5-morpholino)][Lys(iBu,2-norbornyl)]S-{NH(CH2CH2O)11C2H4NHBiotinyl}) |  |  |  |  |  | did not display binding | did not display binding | weakly | less strongly | bound strongly | less strongly | did not display binding | bound strongly | less strongly |

From PMC9035045 (Cell chemical biology, 2021)
